Columns and labels:
[1] = target: Vascular endothelial growth factor receptor 2 (Homo sapiens, UniProt P35968); assay: Inhibition of N-terminal GST-tagged human VEGFR2 cytoplasmic domain (790-1356 end amino acid residue) expressed in baculovirus expression system preincubated for 30 to 120 mins followed by incubation with substrate and ATP for 30 mins by off-chip mobility shift assay
Summary of the method: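 Recombinant VEGFR2 kinase preincubated with compound for 30 or 120 min at RT. Substrate plus ATP (75 µmol/L) added, 30 min at RT, then stopped with termination buffer and read by off-chip mobility shift. No-ATP wells set as 100% inhibition, DMSO wells as 0%. IC50 from Sigmoid-Emax nonlinear regression per experiment.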

[2] = target: Fibroblast growth factor receptor 3 (Homo sapiens, UniProt P22607); assay: Inhibition of N-terminal GST-tagged human FGFR3 cytoplasmic domain (436-806 end amino acids residues) expressed in baculovirus expression system preincubated for 30 to 120 mins followed by incubation with substrate and ATP for 30 mins by off-chip mobility shift assay
Chain of Fibroblast growth factor receptor 3 (P22607 whole entry, the tested form may be a part): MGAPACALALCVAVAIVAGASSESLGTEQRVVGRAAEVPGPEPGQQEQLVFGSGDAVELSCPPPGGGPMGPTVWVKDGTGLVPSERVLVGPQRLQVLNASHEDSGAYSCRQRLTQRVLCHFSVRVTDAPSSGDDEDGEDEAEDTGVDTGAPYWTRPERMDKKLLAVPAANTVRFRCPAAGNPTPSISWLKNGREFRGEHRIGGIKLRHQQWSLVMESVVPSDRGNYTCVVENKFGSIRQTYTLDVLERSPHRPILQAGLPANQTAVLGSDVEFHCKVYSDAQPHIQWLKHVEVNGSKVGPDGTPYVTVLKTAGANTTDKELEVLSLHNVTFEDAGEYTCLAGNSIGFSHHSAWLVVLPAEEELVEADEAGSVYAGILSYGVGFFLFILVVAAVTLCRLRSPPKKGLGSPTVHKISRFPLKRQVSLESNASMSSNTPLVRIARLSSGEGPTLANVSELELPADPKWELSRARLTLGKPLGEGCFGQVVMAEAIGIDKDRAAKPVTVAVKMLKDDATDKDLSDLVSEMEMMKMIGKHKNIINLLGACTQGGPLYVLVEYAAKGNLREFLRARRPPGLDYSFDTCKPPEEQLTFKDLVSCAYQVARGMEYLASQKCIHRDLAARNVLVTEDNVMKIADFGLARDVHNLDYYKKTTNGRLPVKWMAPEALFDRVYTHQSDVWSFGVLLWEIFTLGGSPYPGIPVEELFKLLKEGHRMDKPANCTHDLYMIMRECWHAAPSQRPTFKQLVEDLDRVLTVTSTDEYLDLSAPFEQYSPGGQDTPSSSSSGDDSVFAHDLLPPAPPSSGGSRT

[3] = target: Fibroblast growth factor receptor 1 (Homo sapiens, UniProt P11362); assay: Inhibition of N-terminal GST-tagged human FGFR1 cytoplasmic domain (398-822 end amino acids residues) expressed in baculovirus expression system preincubated for 30 to 120 mins followed by incubation with substrate and ATP for 30 mins by off-chip mobility shift assay
Chain of Fibroblast growth factor receptor 1 (P11362 whole entry, the tested form may be a part): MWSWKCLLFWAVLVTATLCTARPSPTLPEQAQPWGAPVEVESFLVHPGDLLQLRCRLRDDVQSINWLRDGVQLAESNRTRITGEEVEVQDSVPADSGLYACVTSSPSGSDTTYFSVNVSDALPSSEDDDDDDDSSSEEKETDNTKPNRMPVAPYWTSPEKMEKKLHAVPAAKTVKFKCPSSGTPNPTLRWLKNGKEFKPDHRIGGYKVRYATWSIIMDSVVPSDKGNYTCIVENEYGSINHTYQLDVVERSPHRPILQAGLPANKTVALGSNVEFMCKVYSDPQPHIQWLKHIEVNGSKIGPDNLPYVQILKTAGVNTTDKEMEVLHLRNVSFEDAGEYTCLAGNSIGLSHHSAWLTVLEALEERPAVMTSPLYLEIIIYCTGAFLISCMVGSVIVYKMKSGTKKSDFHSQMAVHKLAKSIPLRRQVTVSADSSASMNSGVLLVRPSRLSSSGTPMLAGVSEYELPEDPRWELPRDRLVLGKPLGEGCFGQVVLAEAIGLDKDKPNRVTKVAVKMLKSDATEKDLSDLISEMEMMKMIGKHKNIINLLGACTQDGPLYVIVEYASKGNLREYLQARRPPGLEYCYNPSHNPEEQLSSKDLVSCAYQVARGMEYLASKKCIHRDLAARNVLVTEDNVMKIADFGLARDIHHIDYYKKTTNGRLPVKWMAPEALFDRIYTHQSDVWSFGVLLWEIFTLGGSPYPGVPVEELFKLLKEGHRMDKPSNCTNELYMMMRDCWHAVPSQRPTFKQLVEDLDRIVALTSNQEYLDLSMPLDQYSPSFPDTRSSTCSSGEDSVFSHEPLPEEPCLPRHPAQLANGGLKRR

[4] = target: Fibroblast growth factor receptor 2 (Homo sapiens, UniProt P21802); assay: Inhibition of N-terminal GST-tagged human FGFR2 cytoplasmic domain (399-821 end amino acids residues) expressed in baculovirus expression system preincubated for 30 to 120 mins followed by incubation with substrate and ATP for 30 mins by off-chip mobility shift assay
Chain of Fibroblast growth factor receptor 2 (P21802 whole entry, the tested form may be a part): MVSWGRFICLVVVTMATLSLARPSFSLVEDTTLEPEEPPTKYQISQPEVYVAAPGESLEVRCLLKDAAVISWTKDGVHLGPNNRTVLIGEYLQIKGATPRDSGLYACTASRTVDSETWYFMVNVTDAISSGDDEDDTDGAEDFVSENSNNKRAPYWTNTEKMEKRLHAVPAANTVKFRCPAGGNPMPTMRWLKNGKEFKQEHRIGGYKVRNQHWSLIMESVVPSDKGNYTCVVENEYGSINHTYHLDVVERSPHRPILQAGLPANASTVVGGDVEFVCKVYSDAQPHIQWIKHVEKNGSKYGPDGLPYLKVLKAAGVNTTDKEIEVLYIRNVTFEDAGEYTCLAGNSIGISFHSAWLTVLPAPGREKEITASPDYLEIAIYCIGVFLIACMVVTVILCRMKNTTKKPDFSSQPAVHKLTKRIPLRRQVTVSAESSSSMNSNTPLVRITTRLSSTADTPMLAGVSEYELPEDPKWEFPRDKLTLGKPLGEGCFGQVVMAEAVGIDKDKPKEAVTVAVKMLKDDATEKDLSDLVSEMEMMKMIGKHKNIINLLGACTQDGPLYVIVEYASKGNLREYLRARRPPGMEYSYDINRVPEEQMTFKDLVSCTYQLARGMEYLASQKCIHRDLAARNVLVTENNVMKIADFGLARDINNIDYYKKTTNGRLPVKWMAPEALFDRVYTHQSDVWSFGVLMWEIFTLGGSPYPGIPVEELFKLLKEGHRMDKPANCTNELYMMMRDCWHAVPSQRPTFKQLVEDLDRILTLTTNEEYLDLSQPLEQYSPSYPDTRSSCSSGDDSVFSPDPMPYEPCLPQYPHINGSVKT

[5] = target: Fibroblast growth factor receptor 4 (Homo sapiens, UniProt P22455); assay: Inhibition of N-terminal GST-tagged human FGFR4 cytoplasmic domain (460-802 end amino acids residues) expressed in baculovirus expression system preincubated for 30 to 120 mins followed by incubation with substrate and ATP for 30 mins by off-chip mobility shift assay
Chain of Fibroblast growth factor receptor 4 (P22455 whole entry, the tested form may be a part): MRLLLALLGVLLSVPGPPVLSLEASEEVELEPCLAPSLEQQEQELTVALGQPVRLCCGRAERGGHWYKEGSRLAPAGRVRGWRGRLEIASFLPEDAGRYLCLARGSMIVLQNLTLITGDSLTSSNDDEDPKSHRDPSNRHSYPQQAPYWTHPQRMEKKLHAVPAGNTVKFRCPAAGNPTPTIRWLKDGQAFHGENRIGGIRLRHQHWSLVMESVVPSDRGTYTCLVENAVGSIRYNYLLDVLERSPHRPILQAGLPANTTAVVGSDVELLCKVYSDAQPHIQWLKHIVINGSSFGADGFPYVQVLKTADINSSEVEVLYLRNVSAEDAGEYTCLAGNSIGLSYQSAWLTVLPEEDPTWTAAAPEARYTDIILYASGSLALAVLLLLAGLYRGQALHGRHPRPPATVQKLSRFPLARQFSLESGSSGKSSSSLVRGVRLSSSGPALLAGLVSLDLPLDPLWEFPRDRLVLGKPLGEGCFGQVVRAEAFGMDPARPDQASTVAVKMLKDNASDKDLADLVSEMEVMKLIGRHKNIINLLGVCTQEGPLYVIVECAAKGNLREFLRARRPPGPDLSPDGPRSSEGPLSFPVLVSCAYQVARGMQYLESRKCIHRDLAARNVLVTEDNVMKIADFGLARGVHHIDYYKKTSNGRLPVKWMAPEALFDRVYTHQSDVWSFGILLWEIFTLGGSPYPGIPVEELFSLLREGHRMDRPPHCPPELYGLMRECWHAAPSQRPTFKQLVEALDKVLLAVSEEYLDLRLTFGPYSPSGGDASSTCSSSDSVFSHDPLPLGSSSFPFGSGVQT

[6] = Antiproliferative activity against human UM-UC-14 cells harboring FGFR3 S249C mutation assessed as inhibition of cell growth incubated for 5 days by CellTier-Glo luminescent assay; details: UMUC14, 120 h

Chain of Vascular endothelial growth factor receptor 2 (P35968 whole entry, the tested form may be a part): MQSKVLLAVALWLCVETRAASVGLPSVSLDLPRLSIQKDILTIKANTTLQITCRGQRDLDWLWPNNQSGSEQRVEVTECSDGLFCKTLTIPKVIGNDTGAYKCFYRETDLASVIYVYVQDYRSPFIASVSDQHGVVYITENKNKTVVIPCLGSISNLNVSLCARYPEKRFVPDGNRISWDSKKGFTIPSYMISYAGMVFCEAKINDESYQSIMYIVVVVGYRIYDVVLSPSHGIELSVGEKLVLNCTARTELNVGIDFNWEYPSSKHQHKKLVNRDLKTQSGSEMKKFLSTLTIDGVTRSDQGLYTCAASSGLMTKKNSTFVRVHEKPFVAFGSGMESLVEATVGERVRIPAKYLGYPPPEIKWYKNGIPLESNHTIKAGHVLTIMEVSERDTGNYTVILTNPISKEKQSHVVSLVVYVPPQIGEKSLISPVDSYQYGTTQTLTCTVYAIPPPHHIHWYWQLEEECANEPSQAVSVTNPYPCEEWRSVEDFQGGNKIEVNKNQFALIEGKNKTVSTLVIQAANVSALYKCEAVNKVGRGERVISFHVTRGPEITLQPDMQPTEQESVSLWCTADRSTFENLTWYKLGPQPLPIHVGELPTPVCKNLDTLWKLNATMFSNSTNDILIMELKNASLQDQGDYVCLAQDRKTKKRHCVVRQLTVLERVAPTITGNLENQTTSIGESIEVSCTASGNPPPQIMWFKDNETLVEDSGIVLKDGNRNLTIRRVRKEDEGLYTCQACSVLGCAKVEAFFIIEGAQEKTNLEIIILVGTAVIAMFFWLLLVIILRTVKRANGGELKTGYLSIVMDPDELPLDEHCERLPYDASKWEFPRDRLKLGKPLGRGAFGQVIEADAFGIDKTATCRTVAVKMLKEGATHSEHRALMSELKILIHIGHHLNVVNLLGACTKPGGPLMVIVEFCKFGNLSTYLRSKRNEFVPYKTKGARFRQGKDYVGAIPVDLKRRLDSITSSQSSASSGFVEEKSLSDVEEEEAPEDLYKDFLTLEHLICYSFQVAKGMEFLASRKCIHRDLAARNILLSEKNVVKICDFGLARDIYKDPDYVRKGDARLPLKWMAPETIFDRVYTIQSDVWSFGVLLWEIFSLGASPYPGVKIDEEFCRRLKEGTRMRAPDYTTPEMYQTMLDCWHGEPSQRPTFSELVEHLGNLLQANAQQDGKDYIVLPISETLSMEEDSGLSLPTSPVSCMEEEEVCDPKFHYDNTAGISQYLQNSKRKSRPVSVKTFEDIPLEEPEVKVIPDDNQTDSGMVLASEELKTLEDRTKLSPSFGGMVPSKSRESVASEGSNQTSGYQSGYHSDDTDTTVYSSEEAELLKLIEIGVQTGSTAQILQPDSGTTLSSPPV

Compound	IC50 [1] [nM]	further results
CCNS(=O)(=O)c1ccccc1Nc1nc(Nc2ccc(N3CCC(N4CCN(C)CC4)CC3)c(OC)c2)ncc1CCc1cc(OC)cc(OC)c1	292	–
CCNS(=O)(=O)c1ccccc1Nc1ncnc(Nc2ccc(N3CCN(C)CC3)c(OCC(=O)O)c2)n1	120	–
CCNS(=O)(=O)c1ccccc1Nc1nc(Nc2ccc(N3CCC(N4CCN(C)CC4)CC3)c(OC)c2)ncc1Cc1cc(OC)cc(OC)c1	> 1000	IC50 [2]: > 1000 nM
CCNS(=O)(=O)c1ccccc1Nc1ncnc(Nc2ccc(N3CCN(C)CC3)c(OCCCN3CCOCC3)c2)n1	736	–
CCNS(=O)(=O)c1ccccc1Nc1nc(Nc2ccc(N3CCC(N4CCN(C)CC4)CC3)c(OC)c2)ncc1NC(=O)c1cc(OC)cc(OC)c1	> 1000	IC50 [3]: 2.1 nM; IC50 [4]: 3.1 nM; IC50 [5]: 74 nM; IC50 [6]: 84 nM
CCNS(=O)(=O)c1ccccc1Nc1ncnc(Nc2ccc(N3CCC(N4CCN(C)CC4)CC3)c(OC)c2)n1	266	–
CCNS(=O)(=O)c1ccccc1Nc1nc(Nc2ccc(N3CCC(N4CCN(C)CC4)CC3)c(OC)c2)ncc1-c1cc(OC)cc(OC)c1	38	–
CCNS(=O)(=O)c1ccccc1Nc1nc(Nc2ccc(N3CCC(N4CCN(C)CC4)CC3)c(OC)c2)ncc1NC(=O)c1cc(OC)ccc1OC	435	–
CCNS(=O)(=O)c1ccccc1Nc1nc(Nc2ccc(N3CCC(N4CCN(C)CC4)CC3)c(OC)c2)ncc1NC(=O)c1cc(C)cc(C)c1	554	–
CCNS(=O)(=O)c1ccccc1Nc1ncnc(Nc2ccc(N3CCN(C)CC3)c(OCC(=O)OCC)c2)n1	316	–
CCNS(=O)(=O)c1ccccc1Nc1nc(Nc2ccc(N3CCC(N4CCN(C)CC4)CC3)c(OC)c2)ncc1NC(=O)c1nc(OC)cc(OC)n1	131	–
CCNS(=O)(=O)c1ccccc1Nc1ncnc(Nc2ccc(N3CCN(C)CC3)c(OCCN3CCOCC3)c2)n1	570	–
CCNS(=O)(=O)c1ccccc1Nc1nc(Nc2ccc(N3CCC(N4CCN(C)CC4)CC3)c(OC)c2)ncc1NC(=O)c1cc(O)cc(O)c1	715	–
CCNS(=O)(=O)c1ccccc1Nc1ncnc(Nc2ccc(N3CCN(C)CC3)c(OCCOC)c2)n1	310	–
CCNS(=O)(=O)c1ccccc1Nc1nc(Nc2ccc(N3CCC(N4CCN(C)CC4)CC3)c(OC)c2)ncc1NC(=O)c1cc(OC)nc(OC)n1	227	–
CCNS(=O)(=O)c1ccccc1Nc1ncnc(Nc2ccc(N3CCN(C)CC3)c(OCCOCCOC)c2)n1	550	–
CCNS(=O)(=O)c1ccccc1Nc1ncnc(Nc2ccc(N3CCN(C)CC3)c(OCCN3CCN(C)CC3)c2)n1	341	–
CCNS(=O)(=O)c1ccccc1Nc1ncnc(Nc2ccc(N3CCN(C)CC3)c(OC)c2)n1	341	–
CCNS(=O)(=O)c1ccccc1Nc1nc(Nc2ccc(N3CCC(N4CCN(C)CC4)CC3)c(OC)c2)ncc1NC(=O)c1cccc(OC)c1OC	461	–

Source: ChEMBL document CHEMBL4627366, “Structure-based drug design of 1,3,5-triazine and pyrimidine derivatives as novel FGFR3 inhibitors with high selectivity over VEGFR2” (Bioorg Med Chem, 2020)
